Assay results collected from several papers.
Each line is one published result; the experiments were not run side by side.
Target: NUAK family SNF1-like kinase 2 (NUAK2, Homo sapiens, UniProt Q9H093)
One construct used (Q9H093 1-628): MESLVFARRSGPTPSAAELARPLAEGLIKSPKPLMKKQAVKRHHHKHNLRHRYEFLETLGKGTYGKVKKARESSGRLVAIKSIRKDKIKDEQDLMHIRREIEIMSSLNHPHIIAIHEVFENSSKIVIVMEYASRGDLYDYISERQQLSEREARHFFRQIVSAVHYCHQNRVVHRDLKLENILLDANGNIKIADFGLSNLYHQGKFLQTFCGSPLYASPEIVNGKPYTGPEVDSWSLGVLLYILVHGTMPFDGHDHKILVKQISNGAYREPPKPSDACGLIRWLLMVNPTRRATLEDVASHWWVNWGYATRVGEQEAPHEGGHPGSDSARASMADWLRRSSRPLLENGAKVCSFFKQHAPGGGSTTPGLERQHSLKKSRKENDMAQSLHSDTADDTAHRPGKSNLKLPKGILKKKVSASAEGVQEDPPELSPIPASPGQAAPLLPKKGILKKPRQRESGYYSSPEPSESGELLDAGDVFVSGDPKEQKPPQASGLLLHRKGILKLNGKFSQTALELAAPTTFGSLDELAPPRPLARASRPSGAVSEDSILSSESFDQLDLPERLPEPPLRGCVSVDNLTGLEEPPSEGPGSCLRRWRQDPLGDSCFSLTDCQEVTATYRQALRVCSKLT

O=C1Nc2ccc(Cl)cc2C1=Cc1cc(Cl)c(O)c(Cl)c1 has a remaining signal of 78.7% (cell-free assay; 0.5 µM).
For CC(C)(O)[C@H]1CC[C@H](Nc2ccc3ncc(-c4cccc(C(F)(F)F)c4)n3n2)CC1, the remaining activity was 84.9% (enzyme activity, inhibitor; 1 µM).
Cc1ccc(C(=O)Nc2ccc(CN3CCN(C)CC3)c(C(F)(F)F)c2)cc1C#Cc1cnc2cccnn12 has a remaining activity of 84% (enzyme activity, inhibitor; 23.5 nM).
O=C(Nc1cnn(-c2csc(C(=O)NC3COC3)c2)c1)Nc1c(F)cccc1Cl gave a remaining activity of 97.8% (enzyme activity, inhibitor; 5 µM).
With CN(c1ccnc(CNc2nc(Nc3ccc4c(c3)CC(=O)N4)ncc2C(F)(F)F)n1)S(C)(=O)=O the remaining binding was 7.6% (cell-free assay, competition with immobilised ligand; 1 µM).
The remaining activity of CC(C)(C)c1nc(-c2cccc(NS(=O)(=O)c3c(F)cccc3F)c2F)c(-c2ccnc(N)n2)s1 is reported as 90% (enzyme activity, inhibitor, radiometric; 1 µM).
For COc1cc(-c2cn(C3CCc4c(F)cccc4N(CC(F)(F)F)C3=O)nn2)ccc1-n1cnc(C)c1 (centres unmarked), the remaining binding was 100% (cell-free assay, competition with immobilised ligand; 1 µM).
For CC/C(=N\NC(=O)NCc1cccc(O)c1)c1ccc(O)c(C)c1O, the inhibition was 12.5% (enzyme activity, inhibitor; 0.1 µM).
O=C(O)c1cc(-c2ccc(C3CCNCC3)cc2)c2ccc(-c3ccc(C(F)(F)F)cc3)cc2c1 gave a remaining binding of 100% (cell-free assay, competition with immobilised ligand; 1 µM).
For Nc1ncnc2occ(-c3ccc(NC(=O)Nc4cc(C(F)(F)F)ccc4F)cc3)c12, the remaining signal was 30% (cell-free assay, inhibitor; 20 µM).
The remaining binding of COc1ccc2c(O[C@@H]3C[C@H]4C(=O)N[C@]5(C(=O)O)CC5/C=C\CCCCC[C@H](NC(=O)OC5CCCC5)C(=O)N4C3)cc(-c3csc(NC(=O)C(C)C)n3)nc2c1C (some centres unmarked) is reported as 91% (cell-free assay, competition with immobilised ligand; 1 µM).
The remaining signal of N#CCCc1ccc2c(c1)-c1[nH]c3ccc([N+](=O)[O-])cc3c1CC(=O)N2 is reported as 67.6% (cell-free assay; 0.5 µM).
With O=C(Nc1cnn(-c2csc(C(=O)NC3COC3)c2)c1)Nc1ccccc1Cl the remaining activity was 99.8% (enzyme activity, inhibitor; 5 µM).
COc1cc(Cl)c(C(=O)N[C@@H](CN[C@H]2CC[C@@H](N)CC2)Cc2ccc(C#N)cc2)cc1-c1ccc(CN[C@H](C)c2ccc(C)cc2)o1 gave a remaining activity of 93% (enzyme activity, inhibitor; 1 µM).
The remaining activity of CC(C)(C)c1nc2c(s1)c1nc(N)ncc1c1ccc(NS(=O)(=O)c3c(F)cccc3F)c(F)c12 is reported as 81% (enzyme activity, inhibitor, radiometric; 1 µM).
C#Cc1cccc(Nc2ncnc3cc(OCCOC)c(OCCOC)cc23)c1 has a remaining signal of 95.3% (cell-free assay; 0.5 µM).
With CN1CC(Oc2cnc(C#N)cc2-c2ccn3nc(NC(=O)C4CC4)cc3c2)C1 the inhibition was -8% (enzyme activity, inhibitor; 1 µM).
